According to ChEMBL document CHEMBL4706589, “Discovery of 5-bromo-4-phenoxy-N-phenylpyrimidin-2-amine derivatives as novel ULK1 inhibitors that block autophagy and induce apoptosis in non-small cell lung cancer” (Eur J Med Chem, 2020):

What was measured:
HL-60 = test: Antiproliferative activity against human HL60 cells assessed as reduction in cell viability after 24 hrs by MTT assay; type: functional, cell-based; conditions: HL-60, 24 h
Summary of the method: (§1)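 Cells seeded at 5.5 × 10⁴ cells/mL in 96-well plates and grown 24 h before exposure to graded compound concentrations. Viability read by MTT after 24 h. A549, MCF-7 and MDA-MB-468 were kept in DMEM with 10% FBS under 5% CO₂; HL60 and U937 in RPMI 1640 with 10% FBS. IC50 taken as mean of triplicate tests.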

A549 = test: Antiproliferative activity against human A549 cells assessed as reduction in cell viability after 24 hrs by MTT assay; type: functional, cell-based; conditions: A549, 24 h; summary of the method: as §1
U-937 = test: Antiproliferative activity against human U937 cells assessed as reduction in cell viability after 24 hrs by MTT assay; type: functional, cell-based; conditions: U-937, 24 h; summary of the method: as §1
MCF7 = test: Antiproliferative activity against human MCF-7 cells assessed as reduction in cell viability after 24 hrs by MTT assay; type: functional, cell-based; conditions: MCF7, 24 h; summary of the method: as §1
MDA-MB-468 = test: Antiproliferative activity against human MDA-MB-468 cells assessed as reduction in cell viability after 24 hrs by MTT assay; type: functional, cell-based; conditions: MDA-MB-468, 24 h; summary of the method: as §1
[1] = target: T1, Serine/threonine-protein kinase ULK1 (Homo sapiens) (UniProt O75385); test: Inhibition of recombinant human ULK1 at 10 uM preincubated for 60 mins followed by substrate addition and measured after 30 mins by ADP-glo assay; conditions: time 90.0 min
T1 sequence (whole entry): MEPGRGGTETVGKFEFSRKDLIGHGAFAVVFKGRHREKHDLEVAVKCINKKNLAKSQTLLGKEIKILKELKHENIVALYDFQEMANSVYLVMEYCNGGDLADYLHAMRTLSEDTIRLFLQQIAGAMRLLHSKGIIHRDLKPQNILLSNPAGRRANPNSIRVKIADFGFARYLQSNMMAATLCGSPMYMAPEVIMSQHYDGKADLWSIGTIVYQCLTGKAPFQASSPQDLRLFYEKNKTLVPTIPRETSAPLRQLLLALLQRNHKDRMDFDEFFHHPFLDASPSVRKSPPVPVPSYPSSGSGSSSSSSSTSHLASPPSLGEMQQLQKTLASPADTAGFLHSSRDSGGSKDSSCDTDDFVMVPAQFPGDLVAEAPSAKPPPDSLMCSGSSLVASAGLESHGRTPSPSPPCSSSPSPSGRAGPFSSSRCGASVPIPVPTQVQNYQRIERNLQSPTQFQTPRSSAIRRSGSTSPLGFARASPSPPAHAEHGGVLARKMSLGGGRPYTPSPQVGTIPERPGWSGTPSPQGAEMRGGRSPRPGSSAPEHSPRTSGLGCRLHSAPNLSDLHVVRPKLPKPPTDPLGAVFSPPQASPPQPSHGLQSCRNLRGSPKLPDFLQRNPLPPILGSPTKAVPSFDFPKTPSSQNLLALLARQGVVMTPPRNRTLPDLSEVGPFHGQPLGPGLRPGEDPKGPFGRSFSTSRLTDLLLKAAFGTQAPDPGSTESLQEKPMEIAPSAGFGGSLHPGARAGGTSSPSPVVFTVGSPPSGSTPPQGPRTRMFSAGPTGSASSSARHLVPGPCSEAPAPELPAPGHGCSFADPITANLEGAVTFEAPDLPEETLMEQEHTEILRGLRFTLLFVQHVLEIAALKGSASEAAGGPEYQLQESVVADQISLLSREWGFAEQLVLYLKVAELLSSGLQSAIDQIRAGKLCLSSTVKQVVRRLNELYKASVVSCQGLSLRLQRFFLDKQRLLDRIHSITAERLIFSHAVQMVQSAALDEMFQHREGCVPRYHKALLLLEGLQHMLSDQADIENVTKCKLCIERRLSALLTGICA
Summary of the method: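 Recombinant ULK1 activity was measured by ADP-Glo luminescence of ADP formed, in 40 mM Tris pH 7.5, 20 mM MgCl₂, 0.1 mg/ml BSA and […]. After the kinase reaction, plates were mixed 2 min and held 40 min at room temperature. Detection reagent was then added for 30 min at room temperature before luminescence was read.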

Row | IC50 (HL-60) [µM] | IC50 (A549) [µM] | IC50 (U-937) [µM] | IC50 (MCF7) [µM] | IC50 (MDA-MB-468) [µM] | inhibition [1] [%] | Compound
1 | 43.4 | 39.6 | 39.9 | > 50 | > 50 | 32.3 | COc1cc(Nc2ncc(I)c(NCCCN)n2)cc(OC)c1OC
2 | 21.6 | 16.9 | 22 | 32.7 | 32.3 | 44.9 | CCN(CC)CCNc1nc(Nc2cc(OC)c(OC)c(OC)c2)ncc1I
3 | 39.7 | 23.5 | > 50 | > 50 | 36.6 | 40.1 | CNC(=O)c1ccccc1Oc1nc(Nc2ccc(Br)cc2)ncc1Br
4 | > 50 | 40.5 | 52.1 | > 50 | > 50 | 19.2 | CNC(=O)c1ccccc1Oc1nc(Nc2ccccc2OC)ncc1Br
5 | 16.2 | 6.1 | 15.9 | 16.6 | 18.6 | 73.7 | CNC(=O)c1ccccc1Oc1nc(Nc2cccc(C)c2)ncc1Br
6 | 32.3 | 27.3 | 49.6 | 44.7 | 40.7 | 38.2 | CNC(=O)c1ccccc1Oc1nc(Nc2ccc(C)cc2C)ncc1Br
7 | > 50 | 37.6 | 43.1 | > 50 | > 50 | 15.7 | O=[N+]([O-])c1ccc(Oc2nc(Nc3ccc(Cl)cc3)ncc2Br)c(F)c1
8 | 18.9 | 6.78 | 25.1 | 26.2 | 18.4 | – | CNC(=O)c1ccccc1Oc1nc(Nc2cc(OC)c(OC)c(OC)c2)ncc1Br
9 | 38.7 | 10.6 | 49 | 42.5 | 31.9 | 62.7 | CNC(=O)c1ccccc1Oc1nc(Nc2cccc(Br)c2)ncc1Br
10 | > 50 | 48.7 | > 50 | > 50 | > 50 | 16.3 | Cc1cccc(Nc2ncc(Br)c(Oc3ccc(OCc4ccccc4)cc3)n2)c1
11 | > 50 | > 50 | > 50 | > 50 | > 50 | 22.2 | CNC(=O)c1ccccc1Oc1nc(Nc2ccc3c(c2)OCO3)ncc1Br
12 | 34.7 | 20.3 | 38.6 | 39.1 | 31.4 | 75.7 | CCOc1ccccc1Oc1nc(Nc2cccc(C)c2)ncc1Br
13 | > 50 | > 50 | > 50 | > 50 | > 50 | 21.6 | CNC(=O)c1ccccc1Oc1nc(Nc2ccc(C(F)(F)F)cc2)ncc1Br
14 | > 50 | 38.1 | > 50 | > 50 | > 50 | 17.8 | CNC(=O)c1ccccc1Oc1nc(Nc2ccc(Cl)cc2F)ncc1Br
15 | 17.5 | 7.14 | 14.1 | 26.5 | 19.4 | 84 | CNC(=O)c1ccccc1Oc1nc(Nc2cccc(C(C)C)c2)ncc1Br
16 | > 50 | 43.9 | > 50 | > 50 | > 50 | 3.78 | Cc1cccc(Nc2ncc(Br)c(Oc3cc(Cl)cc(Cl)c3)n2)c1
17 | > 50 | 46.4 | > 50 | > 50 | > 50 | 13.4 | CCN(CC)CCNc1ccnc(Nc2cc(OC)c(OC)c(OC)c2)n1
18 | 44 | 28.3 | 45.5 | 57.8 | 32.8 | 38.8 | CNC(=O)c1ccccc1Oc1nc(Nc2cccc(C(F)(F)F)c2)ncc1Br
19 | > 50 | 35.5 | > 50 | > 50 | > 50 | 27.4 | CNC(=O)c1ccccc1Oc1nc(Nc2ccccc2F)ncc1Br
20 | 38.7 | 24.6 | 51.2 | > 50 | 36.7 | 40.2 | Cc1cccc(Nc2ncc(Br)c(Oc3cccc([N+](=O)[O-])c3)n2)c1
21 | > 50 | 29.7 | > 50 | > 50 | 45.8 | 17.7 | COc1cc(Nc2nccc(NCCCN)n2)cc(OC)c1OC
22 | > 50 | 51 | > 50 | > 50 | > 50 | 12.5 | O=[N+]([O-])c1ccc(Oc2nc(Nc3ccc(Br)cc3)ncc2Br)c(F)c1
23 | 14.7 | 10.3 | 18.6 | 19.1 | 31.3 | 25.7 | Cc1cccc(Nc2ncc(Br)c(Oc3ccc(Br)cc3)n2)c1
24 | 16.2 | 6.23 | 24.3 | 18.2 | 17.8 | 50.5 | CNC(=O)c1ccccc1Oc1nc(Nc2cccc(OC)c2)ncc1Br
25 | 15.5 | 13.9 | 19.4 | 26.8 | 29.2 | 49.3 | Cc1cccc(Nc2ncc(Br)c(Oc3cccc(F)c3)n2)c1
